# Test results taken from ChEMBL document CHEMBL1123508, “Relationship between lipophilic character and urinary excretion of nitroimidazoles and nitrothiazoles in rats” (J Med Chem, 1986).
# Legend:
# [1] = The amount of unchanged compound detected in urine collected at 0-18 hr after treatment; conditions: rat
# [2] = The amount of unchanged compound in urine collected at 0-54 hr after treatment; conditions: rat
# Rattus norvegicus [3] = assay: The total 54 h urinary excretion of unchanged compound reported as log (percent X 10) of the administered dose; conditions: in vivo
# Rattus norvegicus [4] = assay: The total 18 hr urinary excretion of unchanged compound reported as log (percent X 10) of the administered dose; conditions: in vivo
# [5] = The amount of unchanged compound in urine collected at 0-72 h after treatment; conditions: rat
# [6] = The amount of unchanged compound in urine collected at 0-36 hr after treatment; conditions: rat
# Rattus norvegicus [7] = assay: The total 72 hr urinary excretion of unchanged compound reported as log (percent X 10) of the administered dose; conditions: in vivo
# [8] = octanol/water
# Rattus norvegicus [9] = assay: The total 36 hr urinary excretion of unchanged compound reported as log (percent X 10) of the administered dose; conditions: in vivo
# [10] = Partition coefficient (logP); conditions: octanol/water
# [11] = The amount of the unchanged form of compound detected in the urine samples collected at 0-18 hr after the treatment by HPLC technique; assay type: ADME, organism-based; conditions: rat, read-out: Amount excreted
# Outline: (§1)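 Female Sprague-Dawley rats (200 ± 20 g) on chow diet, three per compound, dosed ip in Me2SO (50 μmol mL⁻¹ kg⁻¹). Urine pooled over 0-18 h. One mL urine was spiked with internal standard and extracted, the residue was taken up in 200 μL methanol, and 10-20 μL was injected for HPLC of the unchanged drug. Values expressed as log (percent × 10) of dose.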
# Rattus norvegicus [12] = assay: The total 18 hr urinary excretion of the unchanged form of compound in urine was reported as log (percent X 10) of the administered dose by HPLC technique; assay type: ADME, organism-based; conditions: in vivo; outline: as §1
SMILES,dose excreted [1],dose excreted [2],Log BR (Rattus norvegicus [3]),Log BR (Rattus norvegicus [4]),dose excreted [5],dose excreted [6],Log BR (Rattus norvegicus [7]),Log k' [8],Log BR (Rattus norvegicus [9]),logP [10],dose excreted [11],log(10 × % of dose excreted unchanged in urine) (Rattus norvegicus [12])
Cc1ncc([N+](=O)[O-])n1CC(=O)N1CCN(C(=O)Cn2c([N+](=O)[O-])cnc2C)CC1,14.3%,18.6%,2.27,2.155,18.6%,18.6%,2.27,0.028,2.27,–,–,–
Cn1c([N+](=O)[O-])cnc1C=O,10.6%,29.9%,2.477,2.025,29.9%,29.9%,2.477,-0.067,2.477,-0.69,10.4%,2.023
O=[N+]([O-])c1c[nH]cn1,33.8%,46.1%,2.664,2.529,46.1%,39.9%,2.664,0,2.601,–,–,–
Cc1ncc([N+](=O)[O-])n1CC(=O)Nc1ncccn1,37.1%,42.1%,2.701,2.569,42.1%,38.9%,2.701,-0.115,2.59,-0.3,35.4%,2.549
CN1CCN(Cc2ncc([N+](=O)[O-])n2C)CC1,41.7%,45.5%,2.658,2.62,45.5%,45.5%,2.658,0.014,2.658,-0.33,–,–
O=[N+]([O-])c1cnc(/C=C/c2ccc3c(c2)OCO3)n1CCO,–,3.4%,1.529,1.529,3.4%,3.4%,1.529,0.659,1.529,2.03,–,–
Cn1c([N+](=O)[O-])cnc1CO,32.6%,60.6%,2.782,2.513,64.9%,56.8%,2.81,-0.11,2.754,-0.03,–,–
Cn1c([N+](=O)[O-])cnc1C1CC1,4.1%,12.9%,2.113,1.613,12.9%,12.9%,2.113,0.455,2.113,1,–,–
Nc1ncc(S(=O)(=O)c2ccc([N+](=O)[O-])cc2)s1,48.6%,64.7%,2.811,2.687,64.7%,64.7%,2.811,-0.049,2.811,-0.43,–,–
CCC(CC)C(O)Cn1c([N+](=O)[O-])cnc1C (stereo unspecified),36.4%,51.7%,2.713,2.561,51.7%,51.7%,2.713,0.058,2.713,-0.08,–,–
Cn1c([N+](=O)[O-])cnc1/C=C(\Oc1ccccc1)C(=O)O,2.5%,21.7%,2.337,1.4,21.7%,19%,2.337,-0.199,2.28,-1,–,–
CCN(CC)CCOCCn1c([N+](=O)[O-])cnc1C,23.4%,28.5%,2.455,2.369,28.5%,28.5%,2.455,0.021,2.455,-0.38,–,–
Cn1c([N+](=O)[O-])cnc1/C=C/c1ccnc(N)n1 [AZANIDAZOLE],13.8%,16%,2.202,2.142,16%,16%,2.202,0.423,2.202,0.85,11.3%,2.054
COC(=S)NCCn1c([N+](=O)[O-])cnc1C [CARNIDAZOLE],6.7%,23.1%,2.364,1.826,23.1%,21.5%,2.364,0.465,2.33,0.9,6.5%,1.819
CC(C)c1ncc([N+](=O)[O-])n1C [IPRONIDAZOLE],4.3%,9.1%,1.96,1.633,9.1%,9.1%,1.96,0.45,1.96,1.06,2.5%,1.398
O=[N+]([O-])c1cncn1CCN1CCOCC1 [NIMORAZOLE],43.6%,52.4%,2.719,2.639,52.4%,52.4%,2.719,0.188,2.719,–,–,–
O=C1NCCN1c1ncc([N+](=O)[O-])s1 [NIRIDAZOLE],4.6%,7.3%,1.861,1.663,7.3%,7.3%,1.861,0.363,1.861,0.92,–,–
Cc1ncc([N+](=O)[O-])n1CC(O)CCl (stereo unspecified) [ORNIDAZOLE],13.2%,36.9%,2.567,2.121,42.1%,29.6%,2.625,–,2.471,–,11.7%,2.068
